Test results published in ChEMBL document CHEMBL4261535, “Tetrahydroquinolinone derivatives as potent P-glycoprotein inhibitors: design, synthesis, biological evaluation and molecular docking analysis” (Medchemcomm, 2017).
Activity calls are given as the source filed them. The rule behind the calls is not given here.

What was measured:
[1] = tested on: MES-SA; assay: Increase in rhodamine 123 accumulation in human MES-SA cells at 5 to 100 uM preincubated for 20 mins followed by rhodamine 123 addition and measured after 20 mins by flow cytometric method; assay type: functional, cell-based
Summary of the method: (§1)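 Cells in serum-free RPMI at 5 × 10^5 cells per ml (MES-SA/DX5 taken off doxorubicin one day before). Compound 20 min at 37 °C, then 5 μM rhodamine 123 for 20 min at 37 °C. Washed twice in ice-cold PBS, kept on ice. Flow cytometry at 488 nm excitation, 530 nm emission, 20 000 cells. Gmean fluorescence expressed as a ratio to untreated cells. Verapamil was the positive control.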

[2] = n-octanol-water partition co-efficient, log P of the compound; assay type: physicochemical
[3] = species on record: Homo sapiens; assay: Inhibition of p-gp in human MES-SA/DX5 cells assessed as increase in rhodamine 123 accumulation preincubated for 20 mins followed by rhodamine 123 addition and measured after 20 mins by fluorescence microscopic method; assay type: cell-based
Summary of the method: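 MES-SA/DX5 seeded at 2 × 10^5 cells per ml and grown two days at 37 °C. Compound at 25 μM for 20 min, then rhodamine 123 at 5 μM final for 20 min. Cells washed three times with ice-cold PBS and resuspended in cold PBS. Imaged by fluorescence microscopy with a blue filter (510–560 nm). Untreated cells served as control.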

[4] = species on record: Homo sapiens; assay: Inhibition of p-gp in human MES-SA/DX5 cells assessed as potentiation of doxorubicin-induced cytotoxicity at 5 uM preincubated for 1.5 hrs followed by doxorubicin addition and measured after 48 hrs by MTT assay; assay type: cell-based
[5] = species on record: Homo sapiens; assay: Inhibition of p-gp in human MES-SA/DX5 cells assessed as increase in rhodamine 123 accumulation preincubated for 20 mins followed by rhodamine 123 addition and measured after 20 mins by flow cytometric method; assay type: cell-based; summary of the method: as §1
[6] = species on record: Homo sapiens; assay: Inhibition of p-gp in human MES-SA/DX5 cells assessed as potentiation of doxorubicin-induced cytotoxicity at 25 uM preincubated for 1.5 hrs followed by doxorubicin addition and measured after 48 hrs by MTT assay; assay type: cell-based

Structure (SMILES) | Activity [1] | logP [2] | inhibition [3] | inhibition [4] | inhibition [5] | inhibition [6]
CC1=C(C(=O)OCc2ccccn2)C(c2ccccc2[N+](=O)[O-])C2=C(CCCC2=O)N1 (stereo not given) | inactive | 1.88 | Dose-dependent effect | Active |  | 
CC1=C(C(=O)OCc2cccnc2)C(c2ccc(Br)cc2)C2=C(CCCC2=O)N1 (stereo not given) | inactive | 2.05 |  | Active | Dose-dependent effect | 
COc1cc(C2C(C(=O)OCc3ccccn3)=C(C)NC3=C2C(=O)CCC3)cc(OC)c1OC (stereo not given) | inactive | 2.17 |  |  | Dose-dependent effect | 
CC1=C(C(=O)OCc2ccccn2)C(c2ccc(Cl)cc2)C2=C(CCCC2=O)N1 (stereo not given) | inactive | 2.24 |  | Active | Dose-dependent effect | 
CC1=C(C(=O)OCc2ccccn2)C(c2cccc(O)c2)C2=C(CCCC2=O)N1 (stereo not given) | inactive | 1.58 |  |  | Dose-dependent effect | 
CCCC1C(C(=O)OCc2ccccn2)=C(C)NC2=C1C(=O)CCC2 (stereo not given) | inactive | 2.6 |  |  | Dose-dependent effect | 
CC1=C(C(=O)OCc2ccccn2)C(c2cccc([N+](=O)[O-])c2)C2=C(CCCC2=O)N1 (stereo not given) | inactive | 1.88 |  |  | Dose-dependent effect | 
CC1=C(C(=O)OCc2cccnc2)C(c2ccc(C#N)cc2)C2=C(CCCC2=O)N1 (stereo not given) | inactive | 1.36 |  |  | Dose-dependent effect | 
CCCC1C(C(=O)OCc2cccnc2)=C(C)NC2=C1C(=O)CCC2 (stereo not given) | inactive | 2.23 |  |  | Dose-dependent effect | 
CC1=C(C(=O)OCc2cccnc2)C(c2cccc(O)c2)C2=C(CCCC2=O)N1 (stereo not given) | inactive | 1.21 |  |  | Dose-dependent effect | 
CC1=C(C(=O)OCc2ccccn2)C(c2ccc([N+](=O)[O-])cc2)C2=C(CCCC2=O)N1 (stereo not given) | inactive | 1.88 | Dose-dependent effect | Active | Dose-dependent effect | 
CC1=C(C(=O)OCc2ccccn2)C(c2ccc(Br)cc2)C2=C(CCCC2=O)N1 (stereo not given) | inactive | 2.42 | Dose-dependent effect | Active | Dose-dependent effect | 
COc1ccc(C2C(C(=O)OCc3cccnc3)=C(C)NC3=C2C(=O)CCC3)cc1 (stereo not given) | inactive | 1.53 |  |  | Dose-dependent effect | 
CC1=C(C(=O)OCc2cccnc2)C(c2ccc([N+](=O)[O-])cc2)C2=C(CCCC2=O)N1 (stereo not given) | inactive | 1.51 | Dose-dependent effect |  | Dose-dependent effect | Active
CC1=C(C(=O)OCc2cccnc2)C(c2ccc(Cl)cc2)C2=C(CCCC2=O)N1 (stereo not given) | inactive | 1.87 |  | Active | Dose-dependent effect | 
CC1=C(C(=O)OCc2ccccn2)C(c2ccco2)C2=C(CCCC2=O)N1 (stereo not given) | inactive | 1.4 |  |  | Dose-dependent effect | 
CC1=C(C(=O)OCc2cccnc2)C(c2ccccc2[N+](=O)[O-])C2=C(CCCC2=O)N1 (stereo not given) | inactive | 1.51 | Dose-dependent effect |  |  | Active
CC1=C(C(=O)OCc2cccnc2)C(c2cccs2)C2=C(CCCC2=O)N1 (stereo not given) | inactive | 1.4 |  |  | Dose-dependent effect | Active
CC1=C(C(=O)OCc2ccccn2)C(c2ccc(O)cc2)C2=C(CCCC2=O)N1 (stereo not given) | inactive | 1.58 |  |  | Dose-dependent effect | 
CC1=C(C(=O)OCc2ccccn2)C(c2cccs2)C2=C(CCCC2=O)N1 (stereo not given) | inactive | 1.77 |  |  | Dose-dependent effect | 
CC1=C(C(=O)OCc2cccnc2)C(c2ccco2)C2=C(CCCC2=O)N1 (stereo not given) | inactive | 1.03 |  |  | Dose-dependent effect | 
CC1=C(C(=O)OCc2cccnc2)C(c2ccccc2)C2=C(CCCC2=O)N1 (stereo not given) | inactive | 2.35 |  |  | Dose-dependent effect | 
COc1ccc(C2C(C(=O)OCc3ccccn3)=C(C)NC3=C2C(=O)CCC3)cc1 (stereo not given) | inactive | 1.9 |  | Active | Dose-dependent effect | 
CC1=C(C(=O)OCc2ccccn2)C(c2ccccc2)C2=C(CCCC2=O)N1 (stereo not given) | inactive | 2.72 |  |  | Dose-dependent effect | 
CC1=C(C(=O)OCc2ccccn2)C(c2ccc(C#N)cc2)C2=C(CCCC2=O)N1 (stereo not given) | inactive | 1.73 | Dose-dependent effect | Active | Dose-dependent effect | 
